Source: ChEMBL document CHEMBL1123408, “Influence of alkyl-chain fluorination on the action of mammary tumor inhibiting 2,3-bis(hydroxyphenyl)butanes and 2,3-bis(hydroxyphenyl)but-2-enes” (1986)
Several values for one entry are separate records, joined by “and”; a condition that tells them apart may be missing. Equal values may be shown once.

Experiments:
[1] = biological target: T1, Estrogen receptor (Mus musculus) (UniProt O08537+P19785); assay: Uterotrophic effect in BD2F mice bearing transplantable hormone dependent MXT at 4 mg dose; type: functional, tissue-based; conditions: Uterus
In short: (§1)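 MXT-bearing female BD2F1 mice (10 per group) dosed sc in olive oil three times weekly for 6 weeks from the day after tumor transplantation. Uteri excised at sacrifice and dry weight determined; values given as mean ± SD.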

[2] = biological target: T1, Estrogen receptor (Mus musculus); assay: (§2) Uterotrophic effect in mice at 1 ug dose; type: functional, tissue-based; parameters: unit not given here; conditions: Uterus
In short: (§3)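 Immature female NMRI mice, 20 days old, 10 per group, given daily sc injections of 0.1 mL olive oil solution for 3 days. Uteri removed 24 h after the last dose, fixed in Bouin's solution, washed, dried and weighed. Antiestrogenic testing measured inhibition of estrone-stimulated uterine growth.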

[3] = biological target: T1, Estrogen receptor (Mus musculus); assay: Uterotrophic effect in mice at 10 ug dose; type: functional, tissue-based; parameters: unit not given here; conditions: Uterus; in short: as §3
[4] = biological target: T1, Estrogen receptor (Mus musculus); assay: (§4) Uterotrophic effect in mice at 100 ug dose; type: functional, tissue-based; parameters: unit not given here; conditions: Uterus; in short: as §3
[5] = biological target: T1, Estrogen receptor (Mus musculus); assay: Uterotrophic effect in mice at 0.1 ug dose; type: functional, tissue-based; parameters: unit not given here; conditions: Uterus; in short: as §3
[6] = biological target: T1, Estrogen receptor (Mus musculus); assay: Uterotrophic effect in mice at 500 ug dose; type: functional, tissue-based; parameters: unit not given here; conditions: Uterus; in short: as §3
Mus musculus [7] = species: Mus musculus; assay: Relative average tumor wet weight in treated compared to untreated mice at 4 mg dose; type: functional
In short: (§5)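 Syngeneic female BD2F1 mice (8–10 weeks) received sc trocar implants of 1–2-mm³ MXT tumor pieces, 10 per group. Treatment began the next day: sc doses in olive oil (solution or suspension), three times weekly for 6 weeks. Tamoxifen-treated control group included. Tumor wet weight measured at sacrifice; expressed as % T/C versus untreated controls.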

[8] = biological target: T1, Estrogen receptor (Mus musculus); assay: Uterotrophic effect in BD2F mice bearing transplantable hormone dependent MXT at 20 mg dose; type: functional, tissue-based; conditions: Uterus; in short: as §1
[9] = biological target: T1, Estrogen receptor (Mus musculus); assay: (§6) Uterotrophic effect in mice at 0 ug dose; type: functional, tissue-based; parameters: unit not given here; conditions: Uterus; in short: as §3
[10] = biological target: T1, Estrogen receptor (Mus musculus); assay: Uterotrophic effect in mice at 25 ug dose; type: functional, tissue-based; parameters: unit not given here; conditions: Uterus; in short: as §3
[11] = biological target: T1, Estrogen receptor (Mus musculus); assay: (§7) Uterotrophic effect in mice at 1000 ug dose; type: functional, tissue-based; conditions: Uterus; in short: as §3
Mus musculus [12] = species: Mus musculus; assay: Relative average tumor wet weight in treated compared to untreated mice at 20 mg dose; type: functional; in short: as §5
[13] = biological target: T1, Estrogen receptor (Mus musculus); assay: as §6; type: functional, tissue-based; parameters: unit not given here; conditions: Uterus; in short: as §3; remark: listed apart in the source
[14] = biological target: T1, Estrogen receptor (Mus musculus); assay: Uterotrophic effect in mice at 5 ug dose; type: functional, tissue-based; conditions: Uterus; in short: as §3
[15] = biological target: T1, Estrogen receptor (Mus musculus); assay: as §4; type: functional, tissue-based; parameters: unit not given here; conditions: Uterus; in short: as §3; remark: listed apart in the source
Rattus norvegicus [16] = assay: Percent complete remission in DMBA-Induced Hormone-Dependent Mammary Carcinoma in rats at 18 mg/kg dose; type: functional
Rattus norvegicus [17] = assay: Percent unchanged tumors in DMBA-Induced Hormone-Dependent Mammary Carcinoma in rats at 18 mg/kg dose; type: functional
Rattus norvegicus [18] = assay: Percent complete remission in DMBA-Induced Hormone-Dependent Mammary Carcinoma in rats at 36 mg/kg dose; type: functional
Rattus norvegicus [19] = assay: Initial tumor number in DMBA-Induced Hormone-Dependent Mammary Carcinoma in rats at 18 mg/kg dose; type: functional
[20] = biological target: T1, Estrogen receptor (Mus musculus); assay: Uterotrophic effect in BD2F mice bearing transplantable hormone dependent MXT at 13.84 mg dose; type: functional, tissue-based; conditions: Uterus; in short: as §1
Rattus norvegicus [21] = assay: Percent unchanged tumors in DMBA-Induced Hormone-Dependent Mammary Carcinoma in rats at 72 mg/kg dose; type: functional
Rattus norvegicus [22] = assay: Final tumor number in DMBA-Induced Hormone-Dependent Mammary Carcinoma in rats at 18 mg/kg dose; type: functional
Rattus norvegicus [23] = assay: Percent progression in DMBA-Induced Hormone-Dependent Mammary Carcinoma in rats at 36 mg/kg dose; type: functional
Rattus norvegicus [24] = assay: Initial tumor number in DMBA-Induced Hormone-Dependent Mammary Carcinoma in rats at 36 mg/kg dose; type: functional
Rattus norvegicus [25] = assay: Percent unchanged tumors in DMBA-Induced Hormone-Dependent Mammary Carcinoma in rats at 36 mg/kg dose; type: functional
Rattus norvegicus [26] = assay: Percent partial remission in DMBA-Induced Hormone-Dependent Mammary Carcinoma in rats at 36 mg/kg dose; type: functional
Rattus norvegicus [27] = assay: Final tumor number in DMBA-Induced Hormone-Dependent Mammary Carcinoma in rats at 72 mg/kg dose; type: functional
Rattus norvegicus [28] = assay: Percent change in total tumor area in DMBA-Induced Hormone-Dependent Mammary Carcinoma rats at 18 mg/kg dose; type: functional
Rattus norvegicus [29] = assay: Percent complete remission in DMBA-Induced Hormone-Dependent Mammary Carcinoma in rats at 72 mg/kg dose; type: functional
Rattus norvegicus [30] = assay: Percent change in total tumor area in DMBA-Induced Hormone-Dependent Mammary Carcinoma rats at 72 mg/kg dose; type: functional
Mus musculus [31] = species: Mus musculus; assay: Relative average tumor wet weight in treated compared to untreated mice at 13.84 mg dose; type: functional
In short: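 MXT mammary tumor pieces of 1-2 mm³ from syngeneic donors were implanted sc by trocar into female BD2F₁ mice aged 8-10 weeks (20.0 ± 1.7 g), groups of 10. From the next day, compound in olive oil was given sc three times weekly for 6 weeks. Tumor wet weight was measured at the end and expressed as % T/C.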

Rattus norvegicus [32] = assay: Percent partial remission in DMBA-Induced Hormone-Dependent Mammary Carcinoma in rats at 72 mg/kg dose; type: functional
Rattus norvegicus [33] = assay: Percent change in body weight in DMBA-Induced Hormone-Dependent Mammary Carcinoma rats at 36 mg/kg dose; type: functional
[34] = biological target: T1, Estrogen receptor (Mus musculus); assay: Uterotrophic effect in mice at 5000 ug dose; type: functional, tissue-based; conditions: Uterus, in the assay text read “50 ug” for “5000 ug”; in short: as §3
Rattus norvegicus [35] = assay: Percent partial remission in DMBA-Induced Hormone-Dependent Mammary Carcinoma in rats at 18 mg/kg dose; type: functional
Rattus norvegicus [36] = assay: Initial tumor number in DMBA-Induced Hormone-Dependent Mammary Carcinoma in rats at 72 mg/kg dose; type: functional
[37] = biological target: T1, Estrogen receptor (Mus musculus); assay: Uterotrophic effect in BD2F mice bearing transplantable hormone dependent MXT at 2.76 mg dose; type: functional, tissue-based; conditions: Uterus; in short: as §1
Rattus norvegicus [38] = assay: Percent change in total tumor area in DMBA-Induced Hormone-Dependent Mammary Carcinoma rats at 36 mg/kg dose; type: functional
Rattus norvegicus [39] = assay: Final tumor number in DMBA-Induced Hormone-Dependent Mammary Carcinoma in rats at 36 mg/kg dose; type: functional
Rattus norvegicus [40] = assay: Percent change in body weight in DMBA-Induced Hormone-Dependent Mammary Carcinoma rats at 72 mg/kg dose; type: functional
[41] = biological target: T1, Estrogen receptor (Mus musculus); assay: as §2; type: functional, tissue-based; conditions: Uterus; in short: as §3
Rattus norvegicus [42] = assay: Percent progression in DMBA-Induced Hormone-Dependent Mammary Carcinoma in rats at 72 mg/kg dose; type: functional
Rattus norvegicus [43] = assay: Percent change in body weight in DMBA-Induced Hormone-Dependent Mammary Carcinoma rats at 18 mg/kg dose; type: functional
[44] = biological target: T1, Estrogen receptor (Mus musculus); assay: as §7; type: functional, tissue-based; parameters: unit not given here; conditions: Uterus; in short: as §3
Mus musculus [45] = species: Mus musculus; assay: Relative average tumor wet weight in treated compared to untreated mice at 2.77 mg dose; type: functional; in short: as §5
Rattus norvegicus [46] = assay: Percent progression in DMBA-Induced Hormone-Dependent Mammary Carcinoma in rats at 18 mg/kg dose; type: functional

T1 sequence (O08537 whole entry, looked up): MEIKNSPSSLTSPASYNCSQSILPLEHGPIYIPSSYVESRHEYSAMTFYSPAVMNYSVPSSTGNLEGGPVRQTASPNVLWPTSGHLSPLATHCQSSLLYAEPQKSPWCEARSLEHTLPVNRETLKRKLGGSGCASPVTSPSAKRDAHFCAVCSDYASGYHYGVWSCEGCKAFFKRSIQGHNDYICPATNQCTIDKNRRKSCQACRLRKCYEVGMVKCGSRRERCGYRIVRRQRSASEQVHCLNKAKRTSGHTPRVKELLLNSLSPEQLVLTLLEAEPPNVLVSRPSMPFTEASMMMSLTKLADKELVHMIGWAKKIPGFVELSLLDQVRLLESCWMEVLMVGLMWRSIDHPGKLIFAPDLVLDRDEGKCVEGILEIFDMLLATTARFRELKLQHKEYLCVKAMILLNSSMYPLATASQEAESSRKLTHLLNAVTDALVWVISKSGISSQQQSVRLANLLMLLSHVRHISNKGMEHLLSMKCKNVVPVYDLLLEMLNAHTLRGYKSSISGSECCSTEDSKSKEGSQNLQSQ
T1 sequence (P19785 whole entry, looked up): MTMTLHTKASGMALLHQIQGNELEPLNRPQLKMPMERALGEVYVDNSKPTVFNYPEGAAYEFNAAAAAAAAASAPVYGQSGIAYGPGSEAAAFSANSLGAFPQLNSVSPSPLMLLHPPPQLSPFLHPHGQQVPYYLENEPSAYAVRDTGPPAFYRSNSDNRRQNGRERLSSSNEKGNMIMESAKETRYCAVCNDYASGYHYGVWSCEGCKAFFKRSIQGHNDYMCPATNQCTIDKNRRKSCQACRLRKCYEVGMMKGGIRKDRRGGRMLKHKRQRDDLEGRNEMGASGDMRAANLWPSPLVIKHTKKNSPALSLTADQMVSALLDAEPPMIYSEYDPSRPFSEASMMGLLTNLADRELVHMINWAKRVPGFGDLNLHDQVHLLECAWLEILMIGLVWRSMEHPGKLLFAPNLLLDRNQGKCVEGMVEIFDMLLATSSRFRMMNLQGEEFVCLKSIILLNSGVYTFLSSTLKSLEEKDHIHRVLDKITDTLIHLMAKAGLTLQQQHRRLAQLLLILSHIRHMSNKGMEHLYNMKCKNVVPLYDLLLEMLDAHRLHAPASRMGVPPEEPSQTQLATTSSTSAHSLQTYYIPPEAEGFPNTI

Structure (SMILES): Oc1cccc(/C(=C(/c2cccc(O)c2)C(F)(F)F)C(F)(F)F)c1
- Effect [1]: 74.8
- Effect [2]: 25.3
- Effect [3]: 29
- Effect [4]: 45.5
- Effect [5]: 15.7
- Effect [6]: 52.6
- TC (Mus musculus [7]): 25.7%
- Effect [8]: 82.1
- Effect [9]: 14.8
- Effect [10]: 47.4
- Effect [11]: 51.8
- TC (Mus musculus [12]): 11.5%
- Effect [13]: 11.1
- Effect [14]: 43
- Effect [15]: 47.8

Structure (SMILES): C[C@H](c1cccc(O)c1)[C@@H](C)c1cccc(O)c1
- Tumors (Rattus norvegicus [16]): 14%
- Effect [3]: 12.4
- Tumors (Rattus norvegicus [17]): 24%
- Tumors (Rattus norvegicus [18]): 29%
- No. of tumors (Rattus norvegicus [19]): 21
- Effect [20]: 73.5
- Tumors (Rattus norvegicus [21]): 16%
- Effect [4]: 12.6
- Effect [5]: 38.5 [middle of 4 runs]
- No. of tumors (Rattus norvegicus [22]): 16
- Effect [6]: 29
- Tumors (Rattus norvegicus [23]): 24%
- No. of tumors (Rattus norvegicus [24]): 22
- Tumors (Rattus norvegicus [25]): 38%
- Tumors (Rattus norvegicus [26]): 9%
- No. of tumors (Rattus norvegicus [27]): 22
- Change in tumor area % (Rattus norvegicus [28]): 188%
- Effect [9]: 11.2 and 9.9 and 10.5
- Tumors (Rattus norvegicus [29]): 34%
- Change in tumor area % (Rattus norvegicus [30]): 6%
- TC (Mus musculus [31]): 66.5%
- Tumors (Rattus norvegicus [32]): 25%
- Change in weight (Rattus norvegicus [33]): 1.6%
- Effect [34]: 34.3
- Tumors (Rattus norvegicus [35]): 11%
- No. of tumors (Rattus norvegicus [36]): 26
- Effect [37]: 86.9
- Change in tumor area % (Rattus norvegicus [38]): 105%
- No. of tumors (Rattus norvegicus [39]): 12
- Effect [13]: 11.9
- Change in weight (Rattus norvegicus [40]): 0.9%
- Effect [14]: 36.5
- Effect [41]: 11.7
- Tumors (Rattus norvegicus [42]): 25%
- Change in weight (Rattus norvegicus [43]): 2.4%
- Effect [44]: 13.1
- TC (Mus musculus [45]): 106%
- Tumors (Rattus norvegicus [46]): 51%
